Experimental findings from ChEMBL document CHEMBL4425163, “Structure elucidation of anti-methicillin resistant Staphylococcus aureus (MRSA) flavonoids from balsam poplar buds” (Bioorg Med Chem, 2016) are described below.

≈ marks a conversion by molar mass, not a printed value.

A word on the MIC: it is the least concentration at which growth counts as inhibited. Broadly, the IC50 is the concentration at which inhibition is half-maximal. The low end stands for inhibition by little substance, the high end for a need for much substance.

The test system of assay [1] is Staphylococcus aureus. Nature of the assay: Antibacterial activity against methicillin resistant Staphylococcus aureus clinical isolate 7 incubated […] by microdilution resazurin assay. Type of assay: functional. (Broth dilution looks for growth in wells or tubes with falling amounts of substance.)
In assay [2] the test system is Staphylococcus aureus. Put plainly: Antibacterial activity against methicillin resistant Staphylococcus aureus clinical isolate 9 incubated […] by microdilution resazurin assay. Type of assay: functional.
Assay [3] relates to Staphylococcus aureus. Nature of the assay: Antibacterial activity against Staphylococcus aureus ATCC 25923 incubated […] by microdilution resazurin assay. Type of assay: functional.
In assay [4] the test system is Staphylococcus aureus. Nature of the assay: Antibacterial activity against methicillin resistant Staphylococcus aureus clinical isolate 10 incubated […] by microdilution resazurin assay. Type of assay: functional.
Assay [5] concerns Staphylococcus aureus. Put plainly: Antibacterial activity against methicillin resistant Staphylococcus aureus clinical isolate 3 incubated for 7 to 14 days by microdilution resazurin assay.
Assay [6] concerns Staphylococcus aureus. Put plainly: Antibacterial activity against methicillin resistant Staphylococcus aureus clinical isolate 4 incubated for 7 to 14 days by microdilution resazurin assay.
Assay [7] has as its system Staphylococcus aureus. Put plainly: Antibacterial activity against methicillin resistant Staphylococcus aureus clinical isolate 5 incubated […] by microdilution resazurin assay. Type of assay: functional.
Assay [8] is described as follows: Cytotoxicity against human WS1 cells by resazurin reduction assay. It counts as cell-based. The following applies: Homo sapiens, WS1. A digest of the protocol:
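WS1 human fibroblast line; resazurin reduction test, slightly modified from an earlier method. Etoposide served as positive control.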
In general terms: Alamar Blue is a resazurin reagent that responds to reducing activity.

In assay [9] the test system is Staphylococcus aureus. Put plainly: Antibacterial activity against methicillin resistant Staphylococcus aureus clinical isolate 2 incubated […] by microdilution resazurin assay. Type of assay: functional.
Assay [10] concerns Staphylococcus aureus. Put plainly: Antibacterial activity against methicillin resistant Staphylococcus aureus clinical isolate 1 incubated […] by microdilution resazurin assay. Type of assay: functional.
The subject of assay [11] is Staphylococcus aureus. Put plainly: Antibacterial activity against methicillin resistant Staphylococcus aureus clinical isolate 6 incubated […] by microdilution resazurin assay. It counts as functional.
The test system of assay [12] is Staphylococcus aureus. Nature of the assay: Antibacterial activity against methicillin resistant Staphylococcus aureus clinical isolate 8 incubated […] by microdilution resazurin assay. Type of assay: functional.
Where [13] appears, read: Staphylococcus aureus, isolate 7, read-out: MIC.
Where [14] appears, read: Staphylococcus aureus, isolate 9, read-out: MIC.
The mark [15] stands for this setting: Staphylococcus aureus, ATCC 25923, read-out: MIC.
Where [16] appears, read: Staphylococcus aureus, isolate 10, read-out: MIC.
The mark [17] stands for this setting: Staphylococcus aureus, isolate 5, read-out: MIC.
Where [18] appears, read: Staphylococcus aureus, isolate 2, read-out: MIC.
[19] abbreviates: Staphylococcus aureus, isolate 1, read-out: MIC.
[20] abbreviates: Staphylococcus aureus, isolate 6, read-out: MIC.
Where [21] appears, read: Staphylococcus aureus, isolate 8, read-out: MIC.

With `O=C(CCc1ccc(O)cc1)c1c(O)cc(O)c2c1O[C@@H](c1ccc(O)cc1)[C@H](C/C=C/c1ccc(O)cc1)C2`, the MIC came to 6 µM (≈ 3.23 µg/mL) in the assay with Staphylococcus aureus [1] (setting [13]); 13 µM (≈ 7 µg/mL) in the assay on Staphylococcus aureus [2] (setting [14]); 13 µM (≈ 7 µg/mL) with Staphylococcus aureus [3] (setting [15]); 13 µM (≈ 7 µg/mL) in the assay with Staphylococcus aureus [4] (setting [16]); 13 µM (≈ 7 µg/mL) in the assay on Staphylococcus aureus [5]; 25 µM (≈ 13.5 µg/mL) against Staphylococcus aureus [6]. In addition, the MIC was 13 µM (≈ 7 µg/mL) with Staphylococcus aureus [7] (setting [17]); 13 µM (≈ 7 µg/mL) with Staphylococcus aureus [9] (setting [18]); 25 µM (≈ 13.5 µg/mL) in the assay on Staphylococcus aureus [10] (setting [19]); 13 µM (≈ 7 µg/mL) in the assay with Staphylococcus aureus [11] (setting [20]); 13 µM (≈ 7 µg/mL) with Staphylococcus aureus [12] (setting [21]). Further, in [8], the half-maximal inhibitory concentration (IC50) is more than 10 µM.

For `O=C(CCc1ccccc1)c1c(O)cc(O)c(C/C=C/c2ccc(O)cc2)c1O`, the MIC with Staphylococcus aureus [1] (setting [13]) turned out to be 6 µM (≈ 2.34 µg/mL); in the assay on Staphylococcus aureus [2] (setting [14]), 3 µM (≈ 1.17 µg/mL); with Staphylococcus aureus [3] (setting [15]) it was 6 µM (≈ 2.34 µg/mL); with Staphylococcus aureus [4] (setting [16]), 6 µM (≈ 2.34 µg/mL); against Staphylococcus aureus [5], 6 µM (≈ 2.34 µg/mL); against Staphylococcus aureus [6] it was 6 µM (≈ 2.34 µg/mL). The minimum inhibitory concentration (MIC) was 3 µM (≈ 1.17 µg/mL) in the assay on Staphylococcus aureus [7] (setting [17]); 6 µM (≈ 2.34 µg/mL) in the assay with Staphylococcus aureus [9] (setting [18]); 6 µM (≈ 2.34 µg/mL) in the assay on Staphylococcus aureus [10] (setting [19]); 50 µM (≈ 19.5 µg/mL) in the assay on Staphylococcus aureus [11] (setting [20]); 3 µM (≈ 1.17 µg/mL) in the assay on Staphylococcus aureus [12] (setting [21]). This compound registered an IC50 in assay [8] of more than 10 µM.

For the compound `O=C(CCc1ccccc1)c1c(O)cc(O)c2c1OC(c1ccc(O)cc1)CC2` (single isomer, unassigned; (+)), the MIC worked out at 6 µM (≈ 2.34 µg/mL) in the assay with Staphylococcus aureus [3] (setting [15]); 13 µM (≈ 5.08 µg/mL) in the assay on Staphylococcus aureus [9]; 13 µM (≈ 5.08 µg/mL) against Staphylococcus aureus [10]; 25 µM (≈ 9.76 µg/mL) in the assay on Staphylococcus aureus [11]; 13 µM (≈ 5.08 µg/mL) against Staphylococcus aureus [12].

Consider GENTAMICIN, for which the MIC in the assay with Staphylococcus aureus [1] worked out at 0.07 µM; in the assay on Staphylococcus aureus [2], 0.07 µM; against Staphylococcus aureus [3], 0.03 µM; with Staphylococcus aureus [4], 0.07 µM; against Staphylococcus aureus [7], 0.08 µM; with Staphylococcus aureus [9], 0.04 µM. Moreover, the MIC against Staphylococcus aureus [10] was 0.05 µM; in the assay on Staphylococcus aureus [11] it was 0.05 µM; in the assay on Staphylococcus aureus [12], 0.09 µM.

For `O=C(/C=C/c1ccccc1)OCC(C/C=C/c1ccc(O)cc1)C(c1ccc(O)cc1)c1c(O)cc(O)c(C(=O)CCc2ccccc2)c1O` (racemic), the MIC with Staphylococcus aureus [1] (setting [13]) worked out at 25 µM (≈ 16.8 µg/mL); with Staphylococcus aureus [2] (setting [14]), 25 µM (≈ 16.8 µg/mL); in the assay on Staphylococcus aureus [3] (setting [15]), 50 µM (≈ 33.5 µg/mL); in the assay with Staphylococcus aureus [4] (setting [16]), 25 µM (≈ 16.8 µg/mL); with Staphylococcus aureus [5], 13 µM (≈ 8.72 µg/mL); against Staphylococcus aureus [6] it was 25 µM (≈ 16.8 µg/mL). Also, the MIC with Staphylococcus aureus [7] (setting [17]) stood at 3 µM (≈ 2.01 µg/mL); in the assay on Staphylococcus aureus [9] (setting [18]) it was 25 µM (≈ 16.8 µg/mL); in the assay on Staphylococcus aureus [10] (setting [19]), 25 µM (≈ 16.8 µg/mL); in the assay with Staphylococcus aureus [11] (setting [20]) it was 25 µM (≈ 16.8 µg/mL); in the assay on Staphylococcus aureus [12] (setting [21]) it was 25 µM (≈ 16.8 µg/mL). Besides, the IC50 in assay [8] was more than 10 µM.

In the case of `COc1ccc(CCC(=O)c2c(O)cc(O)c3c2OC(c2ccc(O)cc2)C(O)C3)cc1` (stereo in doubt; (+)-16), the minimal inhibitory concentration (MIC) in the assay on Staphylococcus aureus [3] (setting [15]) was 25 µM (≈ 10.9 µg/mL); in the assay with Staphylococcus aureus [4], more than 50 µM; with Staphylococcus aureus [7] it was more than 50 µM; in the assay on Staphylococcus aureus [9] it was 50 µM (≈ 21.8 µg/mL); with Staphylococcus aureus [10], more than 50 µM; against Staphylococcus aureus [12] it was 50 µM (≈ 21.8 µg/mL).

Regarding `O=C(CCc1ccc(O)cc1)c1c(O)cc(O)c2c1O[C@H](c1ccc(O)cc1)[C@@H](C/C=C/c1ccc(O)cc1)C2`, the MIC stood at 3 µM (≈ 1.62 µg/mL) with Staphylococcus aureus [1] (setting [13]); 3 µM (≈ 1.62 µg/mL) with Staphylococcus aureus [2] (setting [14]); 6 µM (≈ 3.23 µg/mL) in the assay with Staphylococcus aureus [3] (setting [15]); 3 µM (≈ 1.62 µg/mL) in the assay on Staphylococcus aureus [4] (setting [16]); 3 µM (≈ 1.62 µg/mL) in the assay on Staphylococcus aureus [5]; 3 µM (≈ 1.62 µg/mL) in the assay with Staphylococcus aureus [6]. For the same compound, the MIC with Staphylococcus aureus [7] (setting [17]), with Staphylococcus aureus [9] (setting [18]), in the assay with Staphylococcus aureus [10] (setting [19]), in the assay with Staphylococcus aureus [11] (setting [20]) and with Staphylococcus aureus [12] (setting [21]) was 3 µM (≈ 1.62 µg/mL) each time. Moreover, the IC50 in assay [8] was more than 10 µM.

With `O=C(CCc1ccccc1)c1c(O)cc(O)c2c1OC(c1ccc(O)cc1)C(O)C2` (stereo in doubt; (+)-15), the MIC with Staphylococcus aureus [2], in the assay with Staphylococcus aureus [3] (setting [15]), against Staphylococcus aureus [10], against Staphylococcus aureus [11] and in the assay with Staphylococcus aureus [12] was 25 µM (≈ 10.2 µg/mL) throughout.

As to `O=C(CCc1ccccc1)c1c(O)cc2c(c1O)CC(O)C(c1ccc(O)cc1)O2` (stereo in doubt; (-)-17), the minimum inhibitory concentration (MIC) is 25 µM (≈ 10.2 µg/mL) with Staphylococcus aureus [1] (setting [13]); more than 50 µM with Staphylococcus aureus [2] (setting [14]); 25 µM (≈ 10.2 µg/mL) against Staphylococcus aureus [3]; 50 µM (≈ 20.3 µg/mL) in the assay on Staphylococcus aureus [4] (setting [16]); 50 µM (≈ 20.3 µg/mL) against Staphylococcus aureus [5]; 50 µM (≈ 20.3 µg/mL) in the assay with Staphylococcus aureus [6]. The MIC with Staphylococcus aureus [7] (setting [17]) was 50 µM (≈ 20.3 µg/mL); with Staphylococcus aureus [9] (setting [18]), 50 µM (≈ 20.3 µg/mL); in the assay on Staphylococcus aureus [10] (setting [19]) it was 50 µM (≈ 20.3 µg/mL); in the assay on Staphylococcus aureus [11] (setting [20]) it was 50 µM (≈ 20.3 µg/mL); with Staphylococcus aureus [12] (setting [21]), more than 50 µM. The compound further showed a concentration for half-maximal inhibition (IC50) in [8] of more than 10 µM.
